Results from ChEMBL document CHEMBL1629441, “Synthesis, in vitro and in vivo biological evaluation, and comprehensive understanding of structure-activity relationships of dipeptidyl boronic acid proteasome inhibitors constructed from β-amino acids” (J Med Chem, 2010).

Legend:
HepG2 = assay: Cytotoxicity against human HepG2 cells after 72 hrs by MTT assay; assay type: functional, cell-based; conditions: HepG2, 72 h
Method in brief: (§1)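 MTT growth assay: 3000 cells per well seeded, after 24 h exposed to 10 drug concentrations for 72 h, then MTT (5 mg/mL stock) 4 h at 37 °C. Formazan dissolved in DMSO, absorbance at 540 nm. Points in triplicate; IC50 is mean of at least three independent determinations. Cells grown at 37 °C, 5% CO2 with FBS.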

[1] = Cytotoxicity against human RPMI18226 cells after 72 hrs by MTT assay; assay type: functional, cell-based; conditions: RPMI18226, 72 h; method in brief: as §1
Rattus norvegicus [2] = assay: Toxicity in Sprague-Dawley rat assessed as incidence of mortality at 1 mg/kg, iv after 10 hrs; assay type: organism-based; design: dose 1 mg/kg, route intravenous; conditions: in vivo
Method in brief: (§2)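 Male SD rats dosed once at 1.0 mg/kg, iv bolus or intragastric, during the PK study. Dosing solution 0.5 mg/mL in 1% ethanol, 1% Tween80, 98% buffered saline. Animals observed for death and toxic reactions over 10 h. n = 4 per PK group.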

[3] = Inhibition of human 20S proteasome chymotrypsin-like activity by fluorimetric assay; conditions: read-out: IC50
Method in brief: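 Human 20S proteasome preincubated with test compound, then Suc-Leu-Leu-Val-Tyr-AMC hydrolysis monitored 1 h at 37 °C by fluorescence (excitation 360 nm, 465 nm). Buffer pH 7.5: 20 mM Tris, 1 mM DTT, 10% glycerol, 0.02% (w/v) SDS; DMSO 3% (v/v) final. IC50 from five concentrations, each in duplicate; bortezomib standard.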

SK-OV-3 = assay: Cytotoxicity against human SKOV3 cells after 72 hrs by MTT assay; assay type: functional, cell-based; conditions: SK-OV-3, 72 h; method in brief: as §1
HL-60 = assay: Cytotoxicity against human HL60 cells after 72 hrs by MTT assay; assay type: functional, cell-based; conditions: HL-60, 72 h; method in brief: as §1
[4] = Systemic clearance in Sprague-Dawley rat at 1 mg/kg, iv; assay type: ADME, organism-based; design: dose 1 mg/kg, route intravenous; conditions: in vivo
Method in brief: (§3)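 Male SD rats given single 1.0 mg/kg iv bolus of solution (0.5 mg/mL) in 1% ethanol, 1% Tween80, 98% buffered saline. Heparinized blood samples (n = 4) centrifuged 4000 rpm, 5 min, 4 °C; plasma concentrations used to derive PK parameters.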

BXPC-3 = assay: Cytotoxicity against human BxPC3 cells after 72 hrs by MTT assay; assay type: functional, cell-based; conditions: BXPC-3, 72 h; method in brief: as §1
[5] = Terminal half life in Sprague-Dawley rat at 1 mg/kg, iv; assay type: ADME, organism-based; design: dose 1 mg/kg, route intravenous; conditions: in vivo; method in brief: as §3
[6] = Cmax in Sprague-Dawley rat at 1 mg/kg, iv; assay type: ADME, organism-based; design: dose 1 mg/kg, route intravenous; conditions: in vivo; method in brief: as §3
PC-3 = assay: Cytotoxicity against human PC3 cells after 72 hrs by MTT assay; assay type: functional, cell-based; conditions: PC-3, 72 h; method in brief: as §1
Rattus norvegicus [7] = assay: Toxicity in Sprague-Dawley rat assessed as incidence of mortality at 1 mg/kg, ig after 10 hrs; assay type: organism-based; design: dose 1 mg/kg, route intragastric; conditions: in vivo, po; method in brief: as §2
[8] = Tmax in Sprague-Dawley rat at 1 mg/kg, iv; assay type: ADME, organism-based; design: dose 1 mg/kg, route intravenous; conditions: in vivo; method in brief: as §3
A549 = assay: Cytotoxicity against human A549 cells after 72 hrs by MTT assay; assay type: functional, cell-based; conditions: A549, 72 h; method in brief: as §1
[9] = AUC (0-t) in Sprague-Dawley rat at 1 mg/kg, iv; assay type: ADME, organism-based; design: dose 1 mg/kg, route intravenous; conditions: plasma; method in brief: as §3
[10] = Mean residence time (0-t) in Sprague-Dawley rat at 1 mg/kg, iv; assay type: ADME, organism-based; design: dose 1 mg/kg, route intravenous; conditions: in vivo; method in brief: as §3
SW480 = assay: Cytotoxicity against human SW480 cells after 72 hrs by MTT assay; assay type: functional, cell-based; conditions: SW480, 72 h; method in brief: as §1
[11] = Apparent volume of distribution in Sprague-Dawley rat at 1 mg/kg, iv; assay type: ADME, organism-based; design: dose 1 mg/kg, route intravenous; conditions: in vivo, read-out: Vz; method in brief: as §3

## CC(C)C[C@H](NC(=O)CC(NC(=O)c1ccc2ccccc2c1)c1cccc(F)c1)B(O)O (stereo partly drawn)
HepG2
  IC50: 6990 nM
[1]
  IC50: 330 nM
Rattus norvegicus [2]
  Activity: Non-toxic
[3]
  IC50: 3.01 nM
SK-OV-3
  IC50: 8770 nM
HL-60
  IC50: 530 nM
[4]
  clearance: 9.6 mL/min/kg
BXPC-3
  IC50: 3540 nM
[5]
  half-life: 4.5 h
[6]
  Cmax: 5790 ng/mL
PC-3
  IC50: 2990 nM
Rattus norvegicus [7]
  Activity: Non-toxic
[8]
  Tmax: 1.8 min
A549
  IC50: 2020 nM
[9]
  AUC(0-t): 1710 ng·h/mL
[10]
  MRT last: 1.4 h
SW480
  IC50: 2380 nM
[11]
  Vd: 3.9 L/kg
